Experimental data taken from ChEMBL document CHEMBL3739379, “Anti-Candida activity and cytotoxicity of a large library of new N-substituted-1,3-thiazolidin-4-one derivatives” (Eur J Med Chem, 2016).
Converted amounts (≈) assume the structure as drawn.

test system: Proteus mirabilis; experiment: Antibacterial activity against Proteus mirabilis after 18 to 22 hrs by broth microdilution method; format: functional; conditions: not given
Outline: (§1)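 Broth microdilution per NCCLS in Mueller-Hinton II broth; isolates subcultured for purity. Compounds dissolved in DMSO, serial dilutions 256 to 0.5 µg/mL; inoculum 10^5/mL. Controls: organism without compound, medium only. Incubation 18 to 22 h at 35 °C. MIC is the lowest concentration giving complete growth inhibition, read by unaided eye.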

Row | SMILES | MIC
1 | CCCC/C(CC)=N/N=C1\SCC(=O)N1Cc1ccc([N+](=O)[O-])cc1 | > 256 µg/mL
2 | CCC/C(C)=N/N=C1\SCC(=O)N1Cc1ccc([N+](=O)[O-])cc1 | > 256 µg/mL
3 | CCCC/C(CC)=N/N=C1\SCC(=O)N1Cc1cccc2ccccc12 | > 256 µg/mL
4 | O=C1CS/C(=N\N=C2CCCCCC2)N1Cc1cccc2ccccc12 | > 256 µg/mL
5 | CC1CCC/C1=N\N=C1/SCC(=O)N1Cc1ccc([N+](=O)[O-])cc1 (stereo not given) | > 256 µg/mL

test system: Staphylococcus aureus; experiment: Antibacterial activity against Staphylococcus aureus after 18 to 22 hrs by broth microdilution method; format: functional; conditions: not given; outline: as §1

Row | SMILES | MIC
6 | CCCC/C(CC)=N/N=C1\SCC(=O)N1Cc1ccc([N+](=O)[O-])cc1 | > 256 µg/mL
7 | CCC/C(C)=N/N=C1\SCC(=O)N1Cc1ccc([N+](=O)[O-])cc1 | > 256 µg/mL
8 | CCCC/C(CC)=N/N=C1\SCC(=O)N1Cc1cccc2ccccc12 | > 256 µg/mL
9 | O=C1CS/C(=N\N=C2CCCCCC2)N1Cc1cccc2ccccc12 | > 256 µg/mL
10 | CC1CCC/C1=N\N=C1/SCC(=O)N1Cc1ccc([N+](=O)[O-])cc1 (stereo not given) | > 256 µg/mL

test system: Candida albicans; experiment: Antifungal activity against Candida albicans clinical isolate after 24 hrs by sabouraud dextrose broth based microdilution method; format: functional; conditions: not given
Outline: (§2)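 Clinical isolates identified by conventional methods and subcultured for purity. Broth microdilution per NCCLS in Sabouraud dextrose broth; compounds dissolved in DMSO and serially diluted; inoculum 10^3/mL. Controls: fungi without compound, medium only. Incubated 24 h at 37 °C. MIC is the lowest concentration with complete growth inhibition by unaided eye. Values are geometric means over isolates per species.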

Row | SMILES | MIC
11 | CCCC/C(CC)=N/N=C1\SCC(=O)N1Cc1ccc([N+](=O)[O-])cc1 | 2 µg/mL (≈ 5.52 µM)
12 | CCC/C(C)=N/N=C1\SCC(=O)N1Cc1ccc([N+](=O)[O-])cc1 | 2 µg/mL (≈ 5.98 µM)
13 | CCCC/C(CC)=N/N=C1\SCC(=O)N1Cc1cccc2ccccc12 | 2 µg/mL (≈ 5.44 µM)
14 | O=C1CS/C(=N\N=C2CCCCCC2)N1Cc1cccc2ccccc12 | 8 µg/mL (≈ 21.9 µM)
15 | CC1CCC/C1=N\N=C1/SCC(=O)N1Cc1ccc([N+](=O)[O-])cc1 (stereo not given) | 4 µg/mL (≈ 11.5 µM)

test system: Escherichia coli; experiment: Antibacterial activity against Escherichia coli at after 18 to 22 hrs by broth microdilution method; format: functional; conditions: not given; outline: as §1

Row | SMILES | MIC
16 | CCCC/C(CC)=N/N=C1\SCC(=O)N1Cc1ccc([N+](=O)[O-])cc1 | > 256 µg/mL
17 | CCC/C(C)=N/N=C1\SCC(=O)N1Cc1ccc([N+](=O)[O-])cc1 | > 256 µg/mL
18 | CCCC/C(CC)=N/N=C1\SCC(=O)N1Cc1cccc2ccccc12 | > 256 µg/mL
19 | O=C1CS/C(=N\N=C2CCCCCC2)N1Cc1cccc2ccccc12 | > 256 µg/mL
20 | CC1CCC/C1=N\N=C1/SCC(=O)N1Cc1ccc([N+](=O)[O-])cc1 (stereo not given) | > 256 µg/mL

test system: Nakaseomyces glabratus; experiment: Antifungal activity against Candida glabrata clinical isolate after 24 hrs by sabouraud dextrose broth based microdilution method; format: functional; conditions: not given; outline: as §2

Row | SMILES | MIC
21 | CCCC/C(CC)=N/N=C1\SCC(=O)N1Cc1ccc([N+](=O)[O-])cc1 | 8 µg/mL (≈ 22.1 µM)
22 | CCC/C(C)=N/N=C1\SCC(=O)N1Cc1ccc([N+](=O)[O-])cc1 | 2 µg/mL (≈ 5.98 µM)
23 | CCCC/C(CC)=N/N=C1\SCC(=O)N1Cc1cccc2ccccc12 | 8 µg/mL (≈ 21.8 µM)
24 | O=C1CS/C(=N\N=C2CCCCCC2)N1Cc1cccc2ccccc12 | 16 µg/mL (≈ 43.8 µM)
25 | CC1CCC/C1=N\N=C1/SCC(=O)N1Cc1ccc([N+](=O)[O-])cc1 (stereo not given) | 16 µg/mL (≈ 46.2 µM)

test system: Enterococcus faecalis; experiment: Antibacterial activity against […] faecalis after 18 to 22 hrs by broth microdilution method; format: functional; conditions: not given; outline: as §1

Row | SMILES | MIC
26 | CCCC/C(CC)=N/N=C1\SCC(=O)N1Cc1ccc([N+](=O)[O-])cc1 | > 256 µg/mL
27 | CCC/C(C)=N/N=C1\SCC(=O)N1Cc1ccc([N+](=O)[O-])cc1 | > 256 µg/mL
28 | CCCC/C(CC)=N/N=C1\SCC(=O)N1Cc1cccc2ccccc12 | > 256 µg/mL
29 | O=C1CS/C(=N\N=C2CCCCCC2)N1Cc1cccc2ccccc12 | > 256 µg/mL
30 | CC1CCC/C1=N\N=C1/SCC(=O)N1Cc1ccc([N+](=O)[O-])cc1 (stereo not given) | > 256 µg/mL

test system: Candida parapsilosis; experiment: Antifungal activity against Candida parapsilosis clinical isolate after 24 hrs by sabouraud dextrose broth based microdilution method; format: functional; conditions: Lodderomyces parapsilosis; outline: as §2

Row | SMILES | MIC
31 | CCCC/C(CC)=N/N=C1\SCC(=O)N1Cc1ccc([N+](=O)[O-])cc1 | 16 µg/mL (≈ 44.1 µM)
32 | CCC/C(C)=N/N=C1\SCC(=O)N1Cc1ccc([N+](=O)[O-])cc1 | 16 µg/mL (≈ 47.8 µM)
33 | CCCC/C(CC)=N/N=C1\SCC(=O)N1Cc1cccc2ccccc12 | 16 µg/mL (≈ 43.5 µM)
34 | O=C1CS/C(=N\N=C2CCCCCC2)N1Cc1cccc2ccccc12 | 4 µg/mL (≈ 10.9 µM)
35 | CC1CCC/C1=N\N=C1/SCC(=O)N1Cc1ccc([N+](=O)[O-])cc1 (stereo not given) | 8 µg/mL (≈ 23.1 µM)

test system: Klebsiella oxytoca; experiment: Antibacterial activity against Klebsiella oxytoca after 18 to 22 hrs by broth microdilution method; format: functional; conditions: not given; outline: as §1

Row | SMILES | MIC
36 | CCCC/C(CC)=N/N=C1\SCC(=O)N1Cc1ccc([N+](=O)[O-])cc1 | > 256 µg/mL
37 | CCC/C(C)=N/N=C1\SCC(=O)N1Cc1ccc([N+](=O)[O-])cc1 | > 256 µg/mL
38 | CCCC/C(CC)=N/N=C1\SCC(=O)N1Cc1cccc2ccccc12 | > 256 µg/mL
39 | O=C1CS/C(=N\N=C2CCCCCC2)N1Cc1cccc2ccccc12 | > 256 µg/mL
40 | CC1CCC/C1=N\N=C1/SCC(=O)N1Cc1ccc([N+](=O)[O-])cc1 (stereo not given) | > 256 µg/mL

test system: Candida tropicalis; experiment: Antifungal activity against Candida tropicalis clinical isolate after 24 hrs by sabouraud dextrose broth based microdilution method; format: functional; conditions: not given; outline: as §2

Row | SMILES | MIC
41 | CCCC/C(CC)=N/N=C1\SCC(=O)N1Cc1ccc([N+](=O)[O-])cc1 | 2 µg/mL (≈ 5.52 µM)
42 | CCC/C(C)=N/N=C1\SCC(=O)N1Cc1ccc([N+](=O)[O-])cc1 | 64 µg/mL (≈ 191 µM)
43 | CCCC/C(CC)=N/N=C1\SCC(=O)N1Cc1cccc2ccccc12 | 2 µg/mL (≈ 5.44 µM)
44 | O=C1CS/C(=N\N=C2CCCCCC2)N1Cc1cccc2ccccc12 | 8 µg/mL (≈ 21.9 µM)
45 | CC1CCC/C1=N\N=C1/SCC(=O)N1Cc1ccc([N+](=O)[O-])cc1 (stereo not given) | 2 µg/mL (≈ 5.77 µM)

test system: Enterobacter sp.; experiment: Antibacterial activity against Enterobacter sp. after 18 to 22 hrs by broth microdilution method; format: functional; conditions: not given; outline: as §1

Row | SMILES | MIC
46 | CCCC/C(CC)=N/N=C1\SCC(=O)N1Cc1ccc([N+](=O)[O-])cc1 | > 256 µg/mL
47 | CCC/C(C)=N/N=C1\SCC(=O)N1Cc1ccc([N+](=O)[O-])cc1 | > 256 µg/mL
48 | CCCC/C(CC)=N/N=C1\SCC(=O)N1Cc1cccc2ccccc12 | > 256 µg/mL
49 | O=C1CS/C(=N\N=C2CCCCCC2)N1Cc1cccc2ccccc12 | > 256 µg/mL
50 | CC1CCC/C1=N\N=C1/SCC(=O)N1Cc1ccc([N+](=O)[O-])cc1 (stereo not given) | > 256 µg/mL

test system: Pichia kudriavzevii; experiment: Antifungal activity against Candida krusei clinical isolate after 24 hrs by sabouraud dextrose broth based microdilution method; format: functional; conditions: not given; outline: as §2

Row | SMILES | MIC
51 | CCCC/C(CC)=N/N=C1\SCC(=O)N1Cc1ccc([N+](=O)[O-])cc1 | 16 µg/mL (≈ 44.1 µM)
52 | CCC/C(C)=N/N=C1\SCC(=O)N1Cc1ccc([N+](=O)[O-])cc1 | 16 µg/mL (≈ 47.8 µM)
53 | CCCC/C(CC)=N/N=C1\SCC(=O)N1Cc1cccc2ccccc12 | 16 µg/mL (≈ 43.5 µM)
54 | O=C1CS/C(=N\N=C2CCCCCC2)N1Cc1cccc2ccccc12 | 4 µg/mL (≈ 10.9 µM)
55 | CC1CCC/C1=N\N=C1/SCC(=O)N1Cc1ccc([N+](=O)[O-])cc1 (stereo not given) | 2 µg/mL (≈ 5.77 µM)

test system: Staphylococcus haemolyticus; experiment: Antibacterial activity against Staphylococcus haemolyticus after 18 to 22 hrs by broth microdilution method; format: functional; conditions: not given; outline: as §1

Row | SMILES | MIC
56 | CCCC/C(CC)=N/N=C1\SCC(=O)N1Cc1ccc([N+](=O)[O-])cc1 | > 256 µg/mL
57 | CCC/C(C)=N/N=C1\SCC(=O)N1Cc1ccc([N+](=O)[O-])cc1 | > 256 µg/mL
58 | CCCC/C(CC)=N/N=C1\SCC(=O)N1Cc1cccc2ccccc12 | > 256 µg/mL
59 | O=C1CS/C(=N\N=C2CCCCCC2)N1Cc1cccc2ccccc12 | > 256 µg/mL
60 | CC1CCC/C1=N\N=C1/SCC(=O)N1Cc1ccc([N+](=O)[O-])cc1 (stereo not given) | > 256 µg/mL

test system: Staphylococcus warneri; experiment: Antibacterial activity against Staphylococcus warneri after 18 to 22 hrs by broth microdilution method; format: functional; conditions: not given; outline: as §1

Row | SMILES | MIC
61 | CCCC/C(CC)=N/N=C1\SCC(=O)N1Cc1ccc([N+](=O)[O-])cc1 | > 256 µg/mL
62 | CCC/C(C)=N/N=C1\SCC(=O)N1Cc1ccc([N+](=O)[O-])cc1 | > 256 µg/mL
63 | CCCC/C(CC)=N/N=C1\SCC(=O)N1Cc1cccc2ccccc12 | > 256 µg/mL
64 | O=C1CS/C(=N\N=C2CCCCCC2)N1Cc1cccc2ccccc12 | > 256 µg/mL
65 | CC1CCC/C1=N\N=C1/SCC(=O)N1Cc1ccc([N+](=O)[O-])cc1 (stereo not given) | > 256 µg/mL

test system: [Candida] sake; experiment: Antifungal activity against Candida sake clinical isolate after 24 hrs by sabouraud dextrose broth based microdilution method; format: functional; conditions: Fermentozyma sake; outline: as §2

Row | SMILES | MIC
66 | CCCC/C(CC)=N/N=C1\SCC(=O)N1Cc1ccc([N+](=O)[O-])cc1 | 2 µg/mL (≈ 5.52 µM)
67 | CCC/C(C)=N/N=C1\SCC(=O)N1Cc1ccc([N+](=O)[O-])cc1 | 8 µg/mL (≈ 23.9 µM)
68 | CCCC/C(CC)=N/N=C1\SCC(=O)N1Cc1cccc2ccccc12 | 2 µg/mL (≈ 5.44 µM)
69 | O=C1CS/C(=N\N=C2CCCCCC2)N1Cc1cccc2ccccc12 | 4 µg/mL (≈ 10.9 µM)
70 | CC1CCC/C1=N\N=C1/SCC(=O)N1Cc1ccc([N+](=O)[O-])cc1 (stereo not given) | 2 µg/mL (≈ 5.77 µM)
